Data on 16 compounds can be found in ChEMBL document CHEMBL1828598, “Discovery of gemfibrozil analogues that activate PPARα and enhance the expression of gene CPT1A involved in fatty acids catabolism” (Eur J Med Chem, 2011).

The EC50 is the concentration at which the effect is half-maximal.

The target in assay [1] is T1, Peroxisome proliferator-activated receptor alpha (Homo sapiens, UniProt Q07869).
T1 sequence (Q07869 whole entry): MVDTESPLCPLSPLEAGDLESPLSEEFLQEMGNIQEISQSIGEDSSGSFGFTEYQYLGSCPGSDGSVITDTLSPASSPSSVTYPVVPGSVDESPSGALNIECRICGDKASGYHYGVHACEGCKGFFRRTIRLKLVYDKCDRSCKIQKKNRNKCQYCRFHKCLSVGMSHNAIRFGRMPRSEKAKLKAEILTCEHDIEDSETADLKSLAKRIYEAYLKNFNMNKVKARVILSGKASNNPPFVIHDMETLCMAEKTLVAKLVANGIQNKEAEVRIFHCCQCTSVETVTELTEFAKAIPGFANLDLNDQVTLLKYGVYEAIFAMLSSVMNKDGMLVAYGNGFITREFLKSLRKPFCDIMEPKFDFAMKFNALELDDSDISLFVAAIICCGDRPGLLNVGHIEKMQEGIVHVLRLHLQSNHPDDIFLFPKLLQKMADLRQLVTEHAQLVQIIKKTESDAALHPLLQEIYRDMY
The experiment in a line: Agonist activity at Gal4-fused PPARalpha expressed in HEK293 cells after 18 hrs by dual luciferase reporter gene assay. The format is functional, cell-based. In short, it runs like this: (§1)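 HEK293 cells were grown in DMEM with 10% FCS, penicillin/streptomycin, sodium pyruvate and nonessential amino acids at 37 °C, 5% CO2. The next day they were transfected in serum-free medium by calcium phosphate with GAL4-PPARα LBD (30 ng), firefly luciferase reporter (50 ng), renilla normalization vector (20 ng) and carrier DNA. Ligands were added 8 h later for 18 h. Efficacy is given as % of maximal gemfibrozil fold induction, from at least three separate experiments.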
(A reporter such as luciferase makes a cellular process visible.)

The target of assay [2] is T2, Peroxisome proliferator-activated receptor alpha (Homo sapiens) (UniProt Q07869).
T2 sequence (whole entry): T1 sequence (Q07869 whole entry)
In words: Agonist activity at Gal4-fused PPARalpha expressed in HEK293 cells after 18 hrs by dual luciferase reporter gene assay relative to gemfibrozil. The format is functional, cell-based. In outline:
as §1

In a further assay the test system is HEK293. In words: Selectivity ratio of EC50 for Gal4-fused PPARalpha expressed in HEK293 cells to EC50 for Gal4-fused PPARgamma expressed in HEK293 cells. The format is cell-based.
Assay [3] concerns the target T2, Peroxisome proliferator-activated receptor alpha (Homo sapiens). The experiment in a line: Agonist activity at PPARalpha in human HepG2 cells assessed as upregulation of CPT1a mRNA expression at 0.1 to 100 uM after 24 hrs by quantitative RT-PCR analysis. It is filed as functional, cell-based. In outline:
(§2)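 HepG2 cells were kept in DMEM with 10% FCS and 1% penicillin/streptomycin and seeded at 5 × 10⁵ cells/well the day before. They were treated 24 h with ligands in DMSO diluted in growth medium, and vehicle-only cells served as controls. Total RNA was taken with TRIzol and DNase-treated. CPT1A mRNA was measured by RT-qPCR against cyclophilin and normalized to vehicle-treated cells. Data are mean ± SEM of four independent determinations run in duplicate.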

Assay [4] has the same target. In words: Agonist activity at PPARalpha in human HepG2 cells assessed as upregulation of CPT1a mRNA expression after 24 hrs by quantitative RT-PCR analysis. The format is functional, cell-based. In short, it runs like this:
as §2

Assay [5] has the same target. In words: Agonist activity at PPARalpha in human HepG2 cells assessed as upregulation of CPT1a mRNA expression at 10 uM after 24 hrs by quantitative RT-PCR analysis relative to gemfibrozil. It is filed as functional, cell-based. In outline:
as §2

Assay [6] shares this target. In words: Agonist activity at PPARalpha in human HepG2 cells assessed as upregulation of CPT1a mRNA expression at 100 uM after 24 hrs by quantitative RT-PCR analysis relative to gemfibrozil. It is filed as functional, cell-based. In short, it runs like this: as §2

Calls of active or inactive are those of the source. No cut-off for these calls is given here.

Take `CC(C)(CCCOc1ccc(Oc2ccccc2)cc1)C(=O)O`: the 50% effective concentration (EC50) in assay [1] (read-out: EC50) stood at 9.1 µM. In assay [2], this compound had an Efficacy of 118%. The Ratio EC50 with HEK293 is 1.4.
For the compound `C=CCc1ccc(OCCCCC(=O)O)c(OC)c1`, the EC50 in assay [1] (read-out: EC50) was found to be 11.3 µM. In addition, in assay [2], the Efficacy is 94%. In the assay with HEK293, the Ratio EC50 was 0.8. Further, the result in assay [3] was inactive.
Regarding `O=C(O)CCCCOc1ccc(/N=N/c2ccccc2)cc1`, in assay [1] (hek293), the EC50 result was “Not Active”.
`Cc1ccc(C)c(OCCCC(C)(C)C(=O)O)c1` [GEMFIBROZIL]: in assay [1] (read-out: EC50), the EC50 was found to be 59 µM. For the same compound, the Ratio EC50 with HEK293 stood at 0.7. Further, in assay [3], the outcome was Active.
For the compound `CC(C)(CCCOc1ccc(C(=O)c2ccccc2)cc1)C(=O)O`, the concentration giving a half-maximal response (EC50) in assay [1] (read-out: EC50) was determined as 9.3 µM. In assay [2], this compound returned an Efficacy of 82%. Besides, the Ratio EC50 in the assay with HEK293 amounted to 0.9.
For the compound `CC(C)(CCCOc1ccc(/C=C/c2ccccc2)cc1)C(=O)O`, the EC50 in assay [1] (read-out: EC50) was 1 µM. The same compound had an Efficacy in assay [2] of 223%. Moreover, the Ratio EC50 in the assay on HEK293 was determined as 1.4. For the same compound, the Activity result in assay [4] was “Dose-dependent effect”. In addition, the fold change (FC) in assay [5] is 2; in assay [6] it was 6.
With `C=CCc1ccc(OCCCC(C)(C)C(=O)O)c(OC)c1`, the EC50 in assay [1] (read-out: EC50) stood at 6.6 µM. Also, in assay [2], the Efficacy is 117%. Also, the Ratio EC50 in the assay with HEK293 came to 1. Moreover, the result in assay [3] was inactive.
With `CC(C)(CCCOc1ccc(/N=N/c2ccccc2)cc1)C(=O)O`, in assay [1] (read-out: EC50), the EC50 is 43.7 µM. In assay [2], the Efficacy worked out at 76%. Also, in the assay on HEK293, the Ratio EC50 came out at 0.8.
On the same counts, the results for `O=C(O)CCCCOc1ccc(/C=C/c2ccccc2)cc1` are 18.8 µM, 206% and 1.1.
For `O=C(O)CCCCOc1ccc(NC(=O)Nc2ccccc2)cc1`, the EC50 in assay [1] (read-out: EC50) was 9.3 µM. In assay [2], this compound came in with an Efficacy of 106%. The Ratio EC50 in the assay with HEK293 was determined as 1.3. In assay [3], the result was inactive.
With `O=C(O)CCCCOc1ccc(C(=O)c2ccccc2)cc1`, the EC50 in assay [1] (read-out: EC50) turned out to be 27.1 µM. This compound gave an Efficacy in assay [2] of 123%. Also, in the assay on HEK293, the Ratio EC50 came out at 1.
`CC(=O)c1ccc(OCCCCC(=O)O)cc1`: the EC50 entry in assay [1] (hek293) was “Not Active”.
With `O=C(O)CCCCOc1ccc(C(=O)/C=C/c2ccccc2)cc1`, in assay [1] (read-out: EC50), the concentration giving a half-maximal response (EC50) is 109 µM. The Efficacy in assay [2] is 235%. The Ratio EC50 in the assay with HEK293 is 3.
Take `O=C(O)CCCCOc1ccc(Oc2ccccc2)cc1`: in assay [1] (hek293), the EC50 result is “Not Active”.
Consider `CC(C)(CCCOc1ccc(C(=O)/C=C/c2ccccc2)cc1)C(=O)O`, for which the EC50 in assay [1] (read-out: EC50) was 61.5 µM. Also, the Efficacy in assay [2] came to 165%. Moreover, the Ratio EC50 in the assay on HEK293 was determined as 2.1.
For the compound `CC(=O)c1ccc(OCCCC(C)(C)C(=O)O)cc1`, the EC50 result in assay [1] (hek293) is listed as “Not Active”.
